Screening data from PubChem BioAssay.
PKA-R2B activ: activates the human PKA-R2B holoenzyme complex | activation, % at 11.4 µM | AID 504700 | PKA-R2B holoenzyme dissociation, Cy5-IP20 fluorescence polarization; R2B truncated from residue 108, S112A mutant; 0% DMSO only, 100% 113 µM cGMP | 340,000 compounds, 0.079% hits;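 active = activation above a cutoff set at the mean over all compounds plus 3 SD, cut at about 18% in these data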;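 also: higher means more holoenzyme dissociation and a rise in polarization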
NR2E3 ag-1: NR2E3 (human) agonism | 320,000 compounds, 0.12% hits | inhibition of corepressor binding, % at 4.78 µM | GST-NR2E3/biotin-RetCOR TR-FRET, 1536-well;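 active = percent inhibition above the cutoff of mean plus 3 SD of all tested compounds, set per screening campaign, cut at about 20% in these data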;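 also: 0% = DMSO wells and 100% = biotin wells as full block of FRET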
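System: GST-tagged NR2E3 plus biotinylated RetCOR corepressor; Amount: 1.35 nM GST-tagged NR2E3 final; Dosing: single nominal compound dose of 4.8 µM; Schedule: 5 h incubation at 4 °C; Technique: TR-FRET with europium anti-GST and streptavidin-D2, 340 nm excitation; Controls: biotin wells as high control, 0.6% DMSO wells as low control.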
NR1D1 modulator: modulators of human Rev-erb alpha DNA binding; activity, % at 10 µM; Rev-erbα–FITC-DNA binding, fluorescence polarization, 90 min; AID 1259318; P20393; 370,000 compounds, 0.79% hits;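 active = activity above about 14%, limit read from the data; passing the limit was not always enough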;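 also: 0% = DMSO wells with 35 nM protein and 100% = DMSO wells with 750 nM protein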
Target sequence (P20393 whole entry, looked up): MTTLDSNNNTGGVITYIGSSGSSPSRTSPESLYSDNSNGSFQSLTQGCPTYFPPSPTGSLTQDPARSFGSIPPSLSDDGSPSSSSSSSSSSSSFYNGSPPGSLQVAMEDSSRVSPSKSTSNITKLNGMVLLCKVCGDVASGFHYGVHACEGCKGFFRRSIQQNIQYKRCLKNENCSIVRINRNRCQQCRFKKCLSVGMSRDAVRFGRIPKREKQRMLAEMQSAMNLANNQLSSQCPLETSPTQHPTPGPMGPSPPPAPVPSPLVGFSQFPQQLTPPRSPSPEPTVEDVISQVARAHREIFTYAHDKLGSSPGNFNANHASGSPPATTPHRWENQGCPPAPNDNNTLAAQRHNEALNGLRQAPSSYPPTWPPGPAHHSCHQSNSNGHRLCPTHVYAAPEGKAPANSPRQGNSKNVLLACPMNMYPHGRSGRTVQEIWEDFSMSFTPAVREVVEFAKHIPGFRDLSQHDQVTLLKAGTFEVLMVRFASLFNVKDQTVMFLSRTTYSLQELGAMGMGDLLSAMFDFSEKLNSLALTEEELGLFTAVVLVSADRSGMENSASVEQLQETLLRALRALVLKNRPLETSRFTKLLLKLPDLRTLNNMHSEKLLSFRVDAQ
PKA-R1A activ: PKA-R1A complex activation; P00514+P68181; PKA-R1A dissociation, Cy5-IP20 fluorescence polarization; scaled: DMSO 0%, 113 µM cGMP 100%; activation, % at 11.4 µM; 340,000 compounds, 0.083% hits;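 active = percent activation above the mean of all tested compounds plus 3 SD, cut at about 19% in these data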;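 also: higher means more PKAc released from R1A so a rise in polarization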
PG9 binder: small molecules binding HIV-1 gp120 antibody PG9; AID 624416; TR-FRET gp120-PG9 antibody binding; inhibition, % at 6.7 µM; 360,000 compounds, 0.43% hits; in the data active = inhibition above about 8.5%
NR2E3 ag-2: activates human NR2E3 receptor. Q9Y5X4. CHO-S Gal4-NCOR/VP16-NR2E3 two-hybrid, luciferase. inhibition of corepressor binding, % at 3.98 µM. 360,000 compounds, 0.35% hits. AID 602229;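 active = inhibition above the mean of all tested compounds plus 3 SD, cut at about 70% in these data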;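 also: 0% = DMSO with NR2E3 transfected cells and 100% = cells lacking NR2E3 construct; higher means lower luciferase signal from less NR2E3 corepressor binding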
R1A FP artifact: FP assay interference, PKA-R1A counter-screen; shares compounds with PKA-R1A activ; Cy5-IP20 peptide alone, fluorescence polarization artifact counterscreen; activation, % at 11.4 µM; 280 compounds, 7% hits;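 active = mean activation over triplicate runs exceeds the adjusted cutoff derived for the parent primary screen, cut at about 19% in these data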;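 also: no PKA protein present so any polarization rise reflects compound interference; 0% = tracer peptide mix alone and 100% = mix with added PKA catalytic subunit; higher means stronger polarization artifact and likely false positive in parent screen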
PKA-R1A act conf: confirmation of PKA-R1A complex activators | 280 compounds, 9% hits | activation, % at 11.4 µM | Cy5-IP20 fluorescence polarization, PKA-R1A holoenzyme dissociation | shares compounds with PKA-R1A activ;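 active = mean activation over replicate wells exceeds the adjusted hit threshold taken from the earlier primary screen, cut at about 20% in these data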;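 also: 0% = holoenzyme mix with DMSO only and 100% = cGMP-activated control wells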
NR2E3 ag conf: NR2E3 agonism confirmed in two-hybrid assay; inhibition, % at 3.98 µM; 2,300 compounds, 51% hits; shares compounds with NR2E3 ag-2; CHO-S mammalian two-hybrid NR2E3-NCOR, luciferase luminescence;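 active = average inhibition above a cutoff equal to the mean inhibition of all tested compounds plus one SD, cut at about 70% in these data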;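 also: 0% = DMSO in NR2E3 cells and 100% = DMSO in cells lacking NR2E3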
VP16 counter: counter-screen for NR2E3 agonists: GAL4-VP16 reporter inhibitors. inhibition, % at 3.98 µM. CHO-S GAL4-VP16 luciferase reporter, luminescence. 2,300 compounds, 29% hits. AID 624379. shares compounds with NR2E3 ag-2;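 active = mean inhibition above a cutoff equal to the average over all tested compounds plus one standard deviation, cut at about 70% in these data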;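 also: luciferase from a UAS reporter driven by GAL4-VP16 transactivation; 0% = DMSO with VP16-transfected cells and 100% = DMSO with cells lacking VP16; higher means less reporter light so more repression of VP16 activity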
PG9 binder conf: PG9 antibody binding, confirmed. shares compounds with PG9 binder. TR-FRET PG9 antibody binding, biochemical. inhibition, % at 6.7 µM. 1,500 compounds, 90% hits. AID 651571; in the data active = inhibition above about 9%
PGV04 counter: PGV04 control antibody binding, counter-screen; shares compounds with PG9 binder; TR-FRET PGV04 antibody-gp120 binding, biochemical; inhibition, % at 6.7 µM; AID 651604; 1,500 compounds, 95% hits; in the data active = inhibition above about 9.5%
* marks the source's active call; other numbers are inactive results; · = not tested or not shown. Most compounds without a hit are left out; they make up all but 1.6% or so of the library.

SMILES	PKA-R2B activ	NR2E3 ag-1	NR1D1 modulator	PKA-R1A activ	PG9 binder	NR2E3 ag-2	R1A FP artifact	PKA-R1A act conf	others
COCc1nc2sc3c(c2c(=O)[nH]1)CCCC3	-2	6	0	4	-4	-12	·	·
Fc1ccccc1N1CCN(C2CCN(Cc3c[nH]c4ccccc34)CC2)CC1	-1	2	-1	19*	2	-14	4	3
CCCCOc1ccc(C(=O)Nn2c(-c3cccs3)nc3ccccc3c2=O)cc1	6	0	11	19*	30*	-27	2	4	PG9 binder conf=37*;PGV04 counter=59*
COc1ccc2oc(C(=O)Nc3nc(C)cs3)c(C)c2c1	-5	2	2	2	8.8*	-103	·	·	PG9 binder conf=13*;PGV04 counter=17*
Cc1ccc(OCC(=O)N2CCc3ccccc3C2)cc1	-1	5	0	-6	1	-24	·	·
COc1cccc(-c2ccc(-c3noc(-c4ccccc4F)n3)c(OC)n2)c1	-15	0	8	-6	3	-33	·	·
CCOC(=O)COc1ccc2c(c1)C(=O)CC(C)(C)O2	3	1	1	19*	1	12	-1	-1
Cc1ccc(CC(=O)NCCc2ccc(S(N)(=O)=O)cc2)cc1	7	1	6	19*	-2	4	0	-2
O=C(Nc1ccc(Oc2cccnc2)cc1)C1CCN(Cc2ccccc2)CC1	2	6	7	19*	-2	11	2	1
COC(=O)C1=C(C)N(Cc2cccc(C(F)(F)F)c2)C(=NCc2ccc(OC)cc2)NC1c1cccc(F)c1 (configuration not stated)	·	·	1	·	-1	·	·	·
CCOC(=O)[C@@]12CCCC=C1N(CCc1ccc(Cl)cc1)C(=O)[C@H]2CC(=O)NCc1cccs1	·	·	5	·	·	·	·	·
O=c1c2ccccc2sn1-c1ccc(Cl)cc1	-5	·	4	4	2	55	·	·	NR2E3 ag conf=-47;VP16 counter=-122
OCC(S)CS (configuration not stated)	·	·	10	·	·	·	·	·
COC(=O)c1c(NC(=S)Nc2ccccc2Cl)sc(C)c1C	-9	10	·	21*	·	-19	0	0
CC(=O)Nc1ccc(NS(=O)(=O)c2cn(C)c(=O)n(C)c2=O)cc1	8	5	2	20*	-1	-24	3	-1
C[C@@H]1CCN(C2CC2)S(=O)(=O)c2c(cccc2N2CC[C@H](O)C2)O1	·	·	-3	·	·	·	·	·
Cc1c(C(=O)Nc2ccc(Oc3ccccc3)cc2)sc2nc3n(c(=O)c12)CCC3	1	-2	4	21*	1	70	-2	0	NR2E3 ag conf=87*;VP16 counter=54
